Source: ChEMBL document CHEMBL2157912, “Pyrido[1,2-a]pyrimidin-4-ones as antiplasmodial falcipain-2 inhibitors” (Bioorg Med Chem, 2012)

Experiments:
Plasmodium falciparum [1] = assay: Inhibition of recombinant Plasmodium falciparum falcipain 2 at 10 uM preincubated for 10 mins before addition of Z-Phe-Arg-AMC substrate by fluorescence spectrophotometry
Method in brief: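 Soluble recombinant FP-2 (30 nM) preincubated with compound at 10 µM for 10 min at room temperature in 100 mM sodium acetate pH 5.5 with 10 mM DTT. Compound was diluted from DMSO stock. Z-Phe-Arg-AMC was then added (25 µM final), and fluorescence (ex 355/em 460 nm) was followed for 10 min at room temperature. % inhibition = [1 − Ftest/Fcontrol]×100; mean of three independent determinations.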

[2] = Inhibition of recombinant Plasmodium falciparum falcipain 2 incubated with compound for 10 mins before addition of Z-Phe-Arg-AMC substrate by fluorescence spectrophotometry
Method in brief: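 FP-2 (30 nM) was preincubated for 10 min at room temperature with a series of fixed compound concentrations (from DMSO stock) in 100 mM sodium acetate pH 5.5, 10 mM DTT. Z-Phe-Arg-AMC was added to 25 µM final and AMC fluorescence (355/460 nm) monitored 10 min. IC50 was determined only for compounds reaching ≥40% inhibition at 10 µM; values are means of three independent determinations.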

Plasmodium falciparum [3] = assay: Inhibition of recombinant Plasmodium falciparum falcipain 2 at 2 uM preincubated for 10 mins before addition of Z-Phe-Arg-AMC substrate by fluorescence spectrophotometry

Row | SMILES | inhibition (Plasmodium falciparum [1]) [%] | IC50 [2] [µM] | inhibition (Plasmodium falciparum [3]) [%]
1 | COc1ccc(CNC(=O)Nc2cnc3ccccn3c2=O)cc1 | 18 |  | 
2 | O=C(Nc1cnc2ccccn2c1=O)OCc1ccccc1 | 12 |  | 
3 | O=C(Nc1cnc2ccccn2c1=O)N1CCN(c2ccccn2)CC1 | 46 | 15 | 
4 | Cc1ccn2c(=O)c(C(=O)NCc3ccc(F)cc3)cnc2c1 | 6 |  | 
5 | O=C(Nc1cnc2ccccn2c1=O)OCc1ccccn1 | 18 |  | 
6 | O=C(NCc1ccc2c(c1)OCO2)c1cnc2ccccn2c1=O | 7 |  | 
7 | O=C(NCc1ccc(Cl)cc1)Nc1cnc2ccccn2c1=O | 39 |  | 
8 | COc1ccc(N2CCN(C(=O)Nc3cnc4ccc(Cl)cn4c3=O)CC2)cc1 | 36 |  | 
9 | Cc1ccn2c(=O)c(NC(=O)N3CCN(C(c4ccccc4)c4ccccc4)CC3)cnc2c1 | 23 |  | 
10 | O=C(Nc1cnc2ccc(Cl)cn2c1=O)N1CCN(c2ccccn2)CC1 | 41 | 12 | 
11 | O=C(NCc1ccc2c(c1)OCO2)c1cnc2ccc(Cl)cn2c1=O | 24 |  | 
12 | COc1ccc(N2CCN(C(=O)Nc3cnc4ccccn4c3=O)CC2)cc1 | 43 |  | 
13 | CC(C)C[C@H](NC(=O)[C@H]1O[C@@H]1C(=O)O)C(=O)NCCCCN=C(N)N [E-64] |  | 0.02 | 92

Next, values leading:

Row | inhibition (Plasmodium falciparum [1]) [%] | IC50 [2] [µM] | inhibition (Plasmodium falciparum [3]) [%] | SMILES
14 | 63 | 6 |  | COCCNC(=O)Nc1cnc2cc(C)ccn2c1=O
15 | 15 |  |  | CC(=O)NCCNC(=O)Nc1cnc2cc(C)ccn2c1=O
16 | 44 | 14 |  | O=C(NCCc1cccs1)Nc1cnc2ccccn2c1=O
17 | 31 |  |  | COCCNC(=O)Nc1cnc2ccccn2c1=O
18 | 27 |  |  | Cc1ccn2c(=O)c(NC(=O)NCCN3CCOCC3)cnc2c1
19 | 68 | 7 |  | O=C(NCCN1CCOCC1)Nc1cnc2ccc(Cl)cn2c1=O
20 | 31 |  |  | Cc1ccn2c(=O)c(NC(=O)OCc3ccccc3)cnc2c1
21 | 45 | 21 |  | Cc1ccn2c(=O)c(NC(=O)NCCc3cccs3)cnc2c1
22 | 42 | 18 |  | Cc1ccn2c(=O)c(NC(=O)OCc3ccccn3)cnc2c1
23 | 25 |  |  | O=C(NCCCN1CCOCC1)Nc1cnc2ccccn2c1=O
24 | 46 | 19 |  | COc1ccc(N2CCN(C(=O)Nc3cnc4cc(C)ccn4c3=O)CC2)cc1
25 | 42 | 23 |  | O=C(NCCc1cccs1)Nc1cnc2ccc(Cl)cn2c1=O
26 | 46 | 16 |  | CC(=O)NCCNC(=O)Nc1cnc2ccccn2c1=O
27 | 37 |  |  | Cc1ccn2c(=O)c(NC(=O)N3CCN(c4ccccn4)CC3)cnc2c1
